# Compound activity: PubChem BioAssay, Sanford-Burnham Center for Chemical Genomics
# bIAP inh: blocks bovine intestinal alkaline phosphatase activity. 190,000 tested, under 10 active. purified bovine IAP, CDP-star luminescence, 30 min. inhibition, % at 20 µM;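 active = over 50% inhibition of intestinal alkaline phosphatase at 20 µM in the single-dose screen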
#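 Assay system – bovine IAP enzyme · Quantity – bovine IAP at 1/65,000,000 final dilution · Detection – CDP-star luminescence signal · Times – 30 min reaction at room temperature · Also added – CDP-star substrate at 30 µM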
# mIAP block: mouse IAP inhibition; inhibition, % at 10 µM; purified mouse IAP, CDP-Star luminescence, 30 min; 0.2% of 330,000 active;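 active = inhibition of at least 40% at 10 µM in the primary screen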;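 note: plate controls were DMSO with enzyme for no effect and no enzyme wells for full effect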
# bIAP act: increases bovine intestinal alkaline phosphatase activity | activation factor at 20 µM | purified bovine IAP, CDP-star luminescence, 30 min; active compounds read high; fold of DMSO-control signal, blank-subtracted | AID 1016 | 0.17% of 200,000 active;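 active = activation factor of 2 or more at 20 µM, a signal rise over negative controls twice the positive control's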
# hIAP act: increases human intestinal alkaline phosphatase activity; 0.16% of 330,000 active; P09923; activation factor at 10 µM; purified human IAP, CDP-Star luminescence, 30 min; active compounds read high; 1 = vehicle-only enzyme, 0 = enzyme-free background; AID 2524;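 active = activation factor of the enzyme at least 2-fold when tested at 20 µM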
# Target sequence (P09923 whole entry, looked up): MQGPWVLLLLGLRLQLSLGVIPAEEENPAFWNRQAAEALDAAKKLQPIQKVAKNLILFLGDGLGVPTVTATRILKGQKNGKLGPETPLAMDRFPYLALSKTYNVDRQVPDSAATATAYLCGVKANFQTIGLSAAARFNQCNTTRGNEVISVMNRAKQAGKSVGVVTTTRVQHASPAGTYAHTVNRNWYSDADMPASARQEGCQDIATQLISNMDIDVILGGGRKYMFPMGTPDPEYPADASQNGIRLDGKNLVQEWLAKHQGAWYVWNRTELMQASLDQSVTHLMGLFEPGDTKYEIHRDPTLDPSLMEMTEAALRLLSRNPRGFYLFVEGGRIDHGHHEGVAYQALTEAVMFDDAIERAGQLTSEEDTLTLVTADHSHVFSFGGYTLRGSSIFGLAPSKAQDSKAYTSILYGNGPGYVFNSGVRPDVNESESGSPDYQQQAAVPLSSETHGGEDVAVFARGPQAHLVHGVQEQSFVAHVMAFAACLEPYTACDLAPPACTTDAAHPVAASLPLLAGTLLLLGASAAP
# hIAP inh: human IAP inhibition; 0.12% of 330,000 active; purified IAP, CDP-Star luminescence, 30 min; inhibition, % at 10 µM; AID 2544;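 active = inhibition reaching a set limit with compound at 10 µM in the primary screen, cut at about 35% in these data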;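 note: plate controls were DMSO wells with enzyme for no effect and no-enzyme buffer wells for full effect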
# mIAP act: increases mouse intestinal alkaline phosphatase activity. muIAP, CDP-Star luminescence, 30 min; active compounds read high; 1 = vehicle-only enzyme signal, 0 = enzyme-free wells. AID 2805. 0.24% of 330,000 active. activation factor at 10 µM;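 active = activation factor of at least 2 at 20 µM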
#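 Assay system: mouse IAP enzyme; Reagent: CDP-Star chemiluminescent phosphatase substrate; Compound: DMSO-dissolved test compounds; Incubation: 30 min, room temperature; Technique: luminescence from enzymatic CDP-Star hydrolysis; Controls: DMSO-only wells and no-enzyme negative control.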
# mIAP inh confirm: mouse IAP inhibition confirmation | shares compounds with mIAP block | purified mouse IAP, CDP-Star luminescence, 30 min | inhibition, % at 10 µM | 4.7% of 11,000 active | AID 434971;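 active = inhibition of at least 40% at 10 µM in either of the two replicates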;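 note: plate controls were DMSO wells with enzyme for no effect and buffer wells lacking enzyme for full effect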
# Starred values were filed as active, the others as inactive; i = inactive; · = no result given. In the library only some 0.72% were active in any assay of this set; here they are far more common.
SMILES,bIAP inh,mIAP block,bIAP act,hIAP act,hIAP inh,mIAP act,mIAP inh confirm
O=C(Nc1ccnn1C1CCN(Cc2cc(Cl)ccc2O)CC1)c1cccnc1,·,7.2,·,1.36,-36.1,0.928,·
Nc1nnc(-c2ccco2)s1,-5.9,60.3*,1.1,0.797,20.3,0.397,65.6*
CN1C(=O)CSc2ccc(NC(=O)NCCC3=CCCCC3)cc21,11.6,-279.0,0.9,1.96,-95.7,3.79*,-121.7
O=C(N/N=C/c1cccs1)c1[nH]ncc1Br,·,4.3,·,1.29,-28.8,0.957,·
COc1cc(CNc2ncnc3c2[nH]c2ccc(C)cc23)cc(OC)c1,·,-211.6,·,1.69,-69.0,3.12*,-197.0
CN(C)c1ccc(NC(=O)CSc2nnc(-c3ccco3)c(-c3ccco3)n2)cc1,·,48.9*,·,0.865,13.5,0.511,60.2*
CC1=C(C(=O)Nc2ccccc2)C(c2ccc(C)o2)n2c(s/c(=C\c3ccco3)c2=O)=N1 (stereo unspecified),19.9,43.9*,0.8,1.18,-17.7,0.561,65.1*
O=C(/C=C/NCc1cccnc1)c1ccc(Br)cc1,·,4.6,·,0.741,25.9,0.954,·
O=C(Cc1n[nH]c(=O)c2ccccc12)Nc1cc(C(F)(F)F)ccc1-n1cncn1,·,4.6,·,0.856,14.4,0.954,·
Cc1ccc(N/C(N)=N/c2nc(C)cc(N3CCCCC3)n2)c(C)c1,i,-270.0,8.4*,3.07*,-206.8,3.7*,-322.5
C#CCOCCOCCOCCNc1nc(N2CCN(C(=O)CCCCCCCCCCNC(=O)Cn3cc(C[C@@H](C)O)nn3)CC2)nc(N2CCN(C(=O)CCCCCCCCCCNC(=O)[C@@H]([C@H](C)CC)n3cc(CCCCCN)nn3)CC2)n1,·,i,·,1.08,-8.4,6.11*,-458.7
CN(c1ccccc1C(=O)O)S(=O)(=O)c1ccc2c3c(cccc13)C(=O)N2,20.4,46.0*,0.8,0.897,10.3,0.54,62.0*
COc1ccc(Cl)cc1NC(=S)NCCO,0.2,3.9,1,1.07,-6.8,0.961,·
COc1ccc(F)cc1S(=O)(=O)Nc1cc2c3c(c1)CCC(=O)N3CCC2,·,2.6,·,1.08,-7.8,0.974,·
CN(CCCS(=O)(=O)[O-])c1ccc(/C=C/c2ccc3ccccc3[n+]2C)cc1,·,2.4,·,0.809,19.1,0.976,·
COc1cccc(CNC(=O)CCNS(=O)(=O)c2ccc3[nH]c(=O)oc3c2)c1,·,49.2*,·,1.07,-7.5,0.508,76.9*
COc1ccc(C(=O)NC(C)C2CC3CCC2C3)c(OC)c1 (stereo unspecified),·,-1.4,·,1,-0.4,1.01,·
O=C(CC12CC3CC(CC(C3)C1)C2)N/N=C/c1ccncc1,4.4,4.7,1,1.01,-1.1,0.953,·
COc1ccc(Cl)cc1NC(=S)NCCC(c1ccccc1)c1ccccc1,10.2,-297.9,0.9,1.22,-22.3,3.98*,-107.2
CC(=O)NCc1ccc(-c2csc(NC(=O)CCc3nc4ccccc4c(=O)[nH]3)n2)s1,·,45.5*,·,1.02,-2.0,0.545,44.8*
Cn1cc(S(=O)(=O)Nc2cccc3ccccc23)c(=O)n(C)c1=O,·,2.8,·,1.05,-5.0,0.972,·
O=C1NC(=Nc2ccc(O)cc2)S/C1=C\C=C\c1ccco1,·,69.1*,·,0.946,5.4,0.309,87.6*
Fc1ccc(NC(=S)NNc2ncc(C(F)(F)F)cc2Cl)c(F)c1,-8.9,12.6,1.1,1.79,-79.2,0.874,·
O=C(O)COc1ccc(/C=C/c2nc(-c3ccccc3O)n[nH]2)cc1,·,51.5*,·,0.967,3.3,0.485,62.2*
CCOC(=O)c1ccc(NC(=O)Nc2ccc3c(c2)OCCO3)cc1,-6.1,-192.3,1.1,1.12,-12.2,2.92*,-106.4
CCc1ccc(NC(=O)C(=S)NC2CCCCC2)cc1,1.5,14.6,1,1.24,-24.2,0.854,·
O=C(CCSCc1ccccc1Cl)NC1CCCCC1,-6.8,1.0,1.1,1.05,-5.3,0.99,·
Oc1ccc(/C=N/N=C/c2ccc(O)c(O)c2)cc1O,·,59.7*,·,1,-0.3,0.403,63.6*
CC(C(=O)N(C)C1CCS(=O)(=O)C1)N1C(=O)/C(=C/c2ccco2)SC1=S (stereo unspecified),·,40.2*,·,1.07,-7.2,0.598,49.7*
COc1ccccc1N1CCN(C(=O)c2ccc(N3CCCCS3(=O)=O)cc2)CC1,·,-7.1,·,1.07,-7.4,1.07,·
